The text below walks through data of ChEMBL document CHEMBL4765355, “Synthesis of adenine dinucleosides SAM analogs as specific inhibitors of SARS-CoV nsp14 RNA cap guanine-N7-methyltransferase” (Eur J Med Chem, 2020).

The test system of data set [1] is Orthopoxvirus vaccinia. The data set is described as follows: Inhibition of 2'-O-methyltransferase activity of Vaccinia virus VP39 at 200 uM.
Data set [2] deals with RNA-N7 MTase (mRNA cap guanine-N(7) methyltransferase) (Homo sapiens, UniProt O43148). The data set is described as follows: Inhibition of N-terminal His6-tagged human RNA-N7 MTase expressed in Escherichia coli using GpppAC4 and [3H]SAM as substrate at 50 uM preincubated with enzyme followed by substrate addition and measured after 30 mins by filter binding assay. The settings on record: probe GpppAC4 and [3H]SAM. In a few lines:
(§1)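 Filter binding assay in 40 mM Tris-HCl pH 8.0, 1 mM DTT, 1 mM MgCl2, 2 µM SAM, 0.1 µM 3H-SAM and 0.7 µM GpppAC4 RNA. Enzyme is nsp14 (50 nM), hRNMT (50 nM) or vaccinia D1–D12 (41 U). Compound is at 50 µM with 5% final DMSO. Reactions run 30 min at 30 °C, are stopped by ice-cold water dilution, and 3H on DEAE filters is counted. Percent inhibition is relative to a 5% DMSO control, mean of three experiments.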

Data set [3] has as its system Severe acute respiratory syndrome-related coronavirus. The data set is described as follows: Inhibition of N7-MTase activity of N-terminal His6-tagged SARS-CoV nsp14 expressed in Escherichia coli using GpppAC4 and [3H]SAM as substrate at 50 uM preincubated with enzyme followed by substrate addition and measured after 30 mins by filter binding assay. In a few lines: as §1

The subject of the next data set is West Nile virus. The data set is described as follows: Inhibition of 2'-O-methyltransferase in West-Nile virus at 200 uM.
In another data set the test system is Dengue virus. The data set is described as follows: Inhibition of 2'-O-methyltransferase in Dengue virus at 200 uM.
The subject of data set [4] is Severe acute respiratory syndrome-related coronavirus. Description: Inhibition of 2'-O-MTase activity of SARS-CoV nsp10/16 complex at 200 uM.
The subject of a further data set is Zika virus. Description: Inhibition of 2'-O-methyltransferase in Zika virus at 200 uM.
Data set [5] has as its system Orthopoxvirus vaccinia. Description: Inhibition of N7-MTase activity of Vaccinia virus mRNA capping enzyme D1/D12 complex using GpppAC4 and [3H]SAM as substrate at 50 uM preincubated with enzyme followed by substrate addition and measured after 30 mins by filter binding assay. In a few lines: as §1
The nature of data set [6]: Inhibition of N7-MTase activity of N-terminal His6-tagged SARS-CoV nsp14 expressed in Escherichia coli using GpppAC4 and [3H]SAM as substrate preincubated with enzyme followed by substrate addition and measured after 30 mins by filter binding assay. The arrangement: species or system Severe acute respiratory syndrome-related coronavirus. The method, boiled down: (§2)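 Dose-response filter binding assay with nsp14 or hRNMT (each 50 nM) pre-incubated with increasing compound concentrations (5% final DMSO). Then 0.7 µM GpppAC4, 2 µM SAM and 0.1 µM 3H-SAM are added in Tris pH 8.0/DTT/MgCl2, 30 min at 30 °C. IC50 is taken from a Hill slope fit, mean of three independent experiments.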

Data set [7] concerns the target mRNA cap guanine-N(7) methyltransferase (Homo sapiens, UniProt O43148). The data set is described as follows: Inhibition of N-terminal His6-tagged human RNA-N7 MTase expressed in Escherichia coli using GpppAC4 and [3H]SAM as substrate preincubated with enzyme followed by substrate addition and measured after 30 mins by filter binding assay. The method, boiled down:
as §2

Data set [8] has as its system Severe acute respiratory syndrome-related coronavirus. The data set is described as follows: Binding affinity to SARS-CoV nsp14 assessed as increase in melting temperature at 1 mM at pH 7.5 by differential scanning fluorimetry. The method, boiled down:
(§3)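 Purified SARS-CoV nsp14 (5 µM) in 20 mM HEPES pH 7.5, 150 mM NaCl and 1X SYPRO orange, with 1 mM compound (DMSO stock; SAM and sinefungin from water). Protein is mixed with compound before dye is added. Fluorescence is read from 20 to 95 °C at 0.2 °C/min. Tm comes from curve fitting, and ΔTm is taken against a 5% DMSO control.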
A general note: In DSF a fluorescence change marks the thermal transition of the protein.

The test system is the same in data set [9]. Description: Binding affinity to SARS-CoV nsp14 assessed as melting temperature at 1 mM at pH 7.5 by differential scanning fluorimetry. The method, boiled down: as §3

As a reminder, the inhibition is the percentage by which the read-out fell short of the control. For orientation: pIC50 means the IC50 on a negative log10 scale, so that one unit is a factor of ten. In general, ΔTm refers to the shift of the melting midpoint relative to a reference.

pIC50: −log10 of the molar value. Calls of active or inactive are those of the source. The rule behind the calls is not given here.

Sequence of RNA-N7 MTase (mRNA cap guanine-N(7) methyltransferase) (O43148 whole entry): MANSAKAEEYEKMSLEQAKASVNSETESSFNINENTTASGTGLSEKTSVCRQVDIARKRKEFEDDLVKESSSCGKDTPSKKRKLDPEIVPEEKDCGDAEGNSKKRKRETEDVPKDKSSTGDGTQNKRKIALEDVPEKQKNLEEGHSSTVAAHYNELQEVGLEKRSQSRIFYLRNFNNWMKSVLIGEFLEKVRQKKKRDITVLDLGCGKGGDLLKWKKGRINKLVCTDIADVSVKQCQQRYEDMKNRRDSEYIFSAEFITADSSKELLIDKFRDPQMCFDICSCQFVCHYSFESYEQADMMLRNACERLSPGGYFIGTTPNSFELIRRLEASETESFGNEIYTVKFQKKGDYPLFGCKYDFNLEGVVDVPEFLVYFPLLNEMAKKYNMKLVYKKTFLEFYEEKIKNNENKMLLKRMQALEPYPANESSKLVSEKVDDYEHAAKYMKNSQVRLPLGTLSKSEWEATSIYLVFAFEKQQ
Sequence of mRNA cap guanine-N(7) methyltransferase (O43148 whole entry): as above

Consider `COC(=O)CCCN(CCO[C@@H]1[C@H](O)[C@@H](CO)O[C@H]1n1cnc2c(N)ncnc21)C[C@H]1O[C@@H](n2cnc3c(N)ncnc32)[C@H](O)[C@@H]1O`, for which the inhibition result (in the data set with Orthopoxvirus vaccinia [1]; in data set [3]; in the data set with West Nile virus; with Dengue virus; in [4]; in the data set with Zika virus) was “inactive” each time. The compound also gave an inhibition at 0.5 h, 50 µM in data set [2] of 32.8%. For the same compound, the inhibition in the data set on Orthopoxvirus vaccinia [5] was determined as 69.2%.
In the case of `Nc1ncnc2c1ncn2[C@@H]1O[C@H](CN(CCO[C@@H]2[C@H](O)[C@@H](CO)O[C@H]2n2cnc3c(N)ncnc32)CC[C@H](N)C(=O)O)[C@@H](O)[C@H]1O`, the inhibition entry (with Orthopoxvirus vaccinia [1]; in the data set with West Nile virus; with Dengue virus; in data set [4]; in the data set on Zika virus) was “inactive” throughout. Moreover, the inhibition at 0.5 h, 50 µM in data set [2] was determined as 77.4%. Further, the pIC50 is 4.39 in [6] and 4.96 in data set [7]. Also, the inhibition in data set [3] came out at 72%; in the data set on Orthopoxvirus vaccinia [5] it was 85.8%.
On to `COC(=O)[C@@H](N)CCN(CCO[C@@H]1[C@H](O)[C@@H](CO)O[C@H]1n1cnc2c(N)ncnc21)C[C@H]1O[C@@H](n2cnc3c(N)ncnc32)[C@H](O)[C@@H]1O`, for which the inhibition result (in the data set with Orthopoxvirus vaccinia [1]; in the data set with West Nile virus; with Dengue virus; in data set [4]; with Zika virus) was “inactive” in each case. For the same compound, the inhibition at 0.5 h, 50 µM in data set [2] is 33.2%. The results for the inhibition (in data set [3]; with Orthopoxvirus vaccinia [5]) were 30.6% and 32.1%, respectively.
`NC(=O)[C@@H](N)CCN(CCO[C@@H]1[C@H](O)[C@@H](CO)O[C@H]1n1cnc2c(N)ncnc21)C[C@H]1O[C@@H](n2cnc3c(N)ncnc32)[C@H](O)[C@@H]1O`: the inhibition result (with Orthopoxvirus vaccinia [1]; in the data set with West Nile virus; in the data set on Dengue virus; in [4]; in the data set on Zika virus) was “inactive” in each case. In [2], this compound gave an inhibition at 0.5 h, 50 µM of 12.2%. Also, the inhibition stood at 13.1% in data set [3] and 53.2% with Orthopoxvirus vaccinia [5].
`CCCCN(CCO[C@@H]1[C@H](O)[C@@H](CO)O[C@H]1n1cnc2c(N)ncnc21)C[C@H]1O[C@@H](n2cnc3c(N)ncnc32)[C@H](O)[C@@H]1O`: the inhibition entry (in the data set with Orthopoxvirus vaccinia [1]; in data set [3]; with West Nile virus; in the data set with Dengue virus; in data set [4]; with Zika virus) was “inactive” in each case. Moreover, the inhibition result with Orthopoxvirus vaccinia [5] is “inactive”. This compound also showed an inhibition at 0.5 h, 50 µM in data set [2] of 27.5%.
As to `Nc1ncnc2c1ncn2[C@@H]1O[C@H](CNCCO[C@@H]2[C@H](O)[C@@H](CO)O[C@H]2n2cnc3c(N)ncnc32)[C@@H](O)[C@H]1O`, the inhibition result (in the data set on Orthopoxvirus vaccinia [1]; with West Nile virus; in the data set on Dengue virus; in data set [4]; in the data set with Zika virus) was “inactive” each time. The compound further returned an inhibition at 0.5 h, 50 µM in [2] of 35.2%. The figures for the inhibition (in [3]; with Orthopoxvirus vaccinia [5]) were 31% and 20.3%, respectively.
Take `Nc1ncnc2c1ncn2[C@@H]1O[C@H](CN(CCCC(=O)O)CCO[C@@H]2[C@H](O)[C@@H](CO)O[C@H]2n2cnc3c(N)ncnc32)[C@@H](O)[C@H]1O`: the inhibition result (in the data set on Orthopoxvirus vaccinia [1]; in the data set with West Nile virus; in the data set on Dengue virus; in data set [4]; in the data set on Zika virus; with Orthopoxvirus vaccinia [5]) was “inactive” in each case. The inhibition in data set [3] stood at 43%.
`Nc1ncnc2c1ncn2[C@@H]1O[C@H](CSCC[C@H](N)C(=O)O)[C@@H](O)[C@H]1O`: the ΔTm in data set [8] stood at 6.5 °C.
Take `Nc1ncnc2c1ncn2[C@@H]1OC(CN(CCCc2ccccc2)CCO[C@@H]2[C@H](O)C(CO)O[C@H]2n2cnc3c(N)ncnc32)[C@@H](O)[C@H]1O` (single isomer, unassigned): the inhibition result (in the data set on Orthopoxvirus vaccinia [1]; with West Nile virus; with Dengue virus; in [4]; in the data set with Zika virus) was “inactive” throughout. The compound further returned an inhibition at 0.5 h, 50 µM in data set [2] of 23.1%. In addition, the pIC50 was 4.26 in data set [6] and under 3.30 in data set [7]. The inhibition was 38.4% in data set [3] and 11.6% with Orthopoxvirus vaccinia [5]. In addition, in data set [8], the ΔTm was determined as 4.6 °C. Also, in data set [9], the Tm was over 40 °C.
Consider `Nc1ncnc2c1ncn2[C@@H]1OC(CN(CCO[C@@H]2[C@H](O)C(CO)O[C@H]2n2cnc3c(N)ncnc32)S(=O)(=O)c2ccc(Cl)cc2)[C@@H](O)[C@H]1O` (single isomer, unassigned), for which the inhibition result (in the data set on Orthopoxvirus vaccinia [1]; in the data set with West Nile virus; with Dengue virus; in [4]; with Zika virus) was “inactive” each time. For the same compound, the inhibition at 0.5 h, 50 µM in data set [2] was determined as 20.2%. The same compound showed a pIC50 in [6] of 5.82. Also, the inhibition amounted to 96.2% in data set [3] and 19.7% in the data set on Orthopoxvirus vaccinia [5]. The ΔTm in data set [8] was 4.6 °C. In addition, in data set [9], the Tm is over 40 °C.
Turning to `Nc1ncnc2c1ncn2[C@@H]1OC(CN(CCO[C@@H]2[C@H](O)C(CO)O[C@H]2n2cnc3c(N)ncnc32)Cc2ccc(Cl)cc2)[C@@H](O)[C@H]1O` (single isomer, unassigned), the inhibition entry (with Orthopoxvirus vaccinia [1]; in the data set on West Nile virus; in the data set with Dengue virus; in [4]; in the data set with Zika virus) was “inactive” each time. Further, the inhibition at 0.5 h, 50 µM in data set [2] turned out to be 14.7%. The compound further had a pIC50 in data set [6] of 5.00. Also, the inhibition in data set [3] came out at 75.9%; in the data set on Orthopoxvirus vaccinia [5], 4.5%. In addition, in [8], the ΔTm was 4.6 °C. Further, the Tm in data set [9] is over 40 °C.
For the compound `Nc1ncnc2c1ncn2[C@@H]1OC(CN(CCO[C@@H]2[C@H](O)C(CO)O[C@H]2n2cnc3c(N)ncnc32)Cc2ccc(Cl)c([N+](=O)[O-])c2)[C@@H](O)[C@H]1O` (single isomer, unassigned), the inhibition result (with Orthopoxvirus vaccinia [1]; in the data set on West Nile virus; with Dengue virus; in data set [4]; in the data set with Zika virus) was “inactive” in each case. Also, in data set [6], the pIC50 is 5.62. The inhibition in data set [3] is 94%; with Orthopoxvirus vaccinia [5], 4.3%. Further, the ΔTm in data set [8] stood at 4.6 °C. For the same compound, the Tm in [9] was over 40 °C.
In data set [2], `Nc1ncnc2c1ncn2[C@@H]1O[C@H](C[C@@H](N)CC[C@H](N)C(=O)O)[C@@H](O)[C@H]1O` [SINEFUNGIN] registered an inhibition at 0.5 h, 50 µM of 99.8%. The pIC50 in [6] is 6.44; in data set [7] it was over 7.30. Moreover, the inhibition stood at 98.3% in data set [3] and 99.8% with Orthopoxvirus vaccinia [5]. Also, the ΔTm in [8] amounted to 4.4 °C.
